Series [1] in a line: Toxicity in nude mouse xenografted with human MGC-803 cells assessed as pathological changes in lungs at 12 to 48 mg/kg, ip administered once every two days for 21 days by H and E staining based analysis. The note with it: in vivo, 504 h, dose 12-48 mg/kg, time 21 day. It is filed as organism-based. The method in brief:
(§1)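 Nude mice carrying s.c. xenografts (1×10^6 cells, right flank) randomized at 60–80 mm³ (n = 6), dosed i.p. every 2 days in 5% v/v DMSO/saline. Major organs examined by H&E staining at 200× magnification.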

Series [2] has as its system MGC-803. Briefly: Induction of ferroptosis in human MGC-803 cells assessed as accumulation of intracellular ROS level by measuring increase in red fluorescence intensity at 25 to 50 uM incubated for 24 hrs by DHE staining based confocal microscopic analysis. It is filed as functional, cell-based. The note with it: dose 25-50 µM.
The test system of series [3] is MGC-803. Briefly: Antitumor activity against human MGC-803 cells xenografted in nude mouse assessed as tumor inhibition ratio at 48 mg/kg, ip administered once every two days for 21 days relative to control. The series is classed as functional. The note with it: MGC-803, 504 h, time 21 day. The procedure, abridged: (§2)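 1×10^6 tumor cells injected s.c. into the right flank of nude mice. At mean tumor volume 60–80 mm³, animals randomized to vehicle or treatment groups (n = 6). Compound in 5% v/v DMSO/saline given i.p. every 2 days. Tumor size and weight recorded; volume = lw²/2 from length and width. Body weight tracked as the systemic toxicity index.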
On the technique in general: Xenograft models place foreign cells or tissue in a host animal.

Series [4] in a line: Toxicity in nude mouse xenografted with human MGC-803 cells assessed as reduction in body weight at 24 to 48 mg/kg, ip administered once every two days for 21 days. The series is classed as organism-based. The note with it: in vivo, 504 h, dose 24-48 mg/kg, time 21 day. The method in brief:
as §2

The subject of another series is HCT-116. The series is described as follows: Antiproliferative activity against human HCT-116 cells incubated for 48 hrs by MTT assay. The series is classed as functional, cell-based. The following applies: HCT-116, 48 h. The method in brief:
(§3)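 Monolayer cells in DMEM with 10% FBS, penicillin and streptomycin, 37°C, 5% CO2. Exponentially growing cells were seeded in 96-well plates and exposed to compound for 48 h. MTT was then added for 4 h at 37°C. Medium was removed, formazan dissolved in DMSO, and OD read at 490 nm. Each plate had five replicate wells, and assays were repeated three times per line.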
In general terms: Tetrazolium dyes change colour on reduction, which living cells bring about.

For series [5], the system named is MGC-803. The series is described as follows: Induction of apoptosis in human MGC-803 cells. The series is classed as functional, cell-based.
A further series concerns Supercoiled DNA. Briefly: Binding affinity to supercoiled circular pBR322 plasmid DNA (unknown origin) assessed as DNA intercalation by measuring migration in gel at 25 to 200 uM incubated for 4 hrs by PI and EtBr staining based gel electrophoresis. It is filed as nucleic-acid assay. The following applies: dose 25-200 µM, in the assay text read “GelRed staining” for “PI and EtBr staining”. The procedure, abridged:
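0.20 μg pBR322 DNA in relaxation buffer (10 mM Tris, 0.1 mM EDTA, 5 mM MgCl₂, 50 mM KCl, 0.01% BSA, pH 7.5), 20 μL, incubated 4 h at 37°C with or without compound at varied concentrations. Stopped with SDS/bromophenol blue/glycerol loading buffer, run on 0.8% agarose in TAE, stained with GelRed; supercoiled and linear forms scored.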

In series [6] the test system is MGC-803. The series is described as follows: Induction of cell cycle arrest in human MGC-803 cells assessed as accumulation of cells at G0/G1 phase at 25 uM incubated for 24 hrs by PI staining based flow cytometry (Rvb=59.09%). The series is classed as functional. A general note: In flow cytometry, cells or beads pass a laser one at a time.
For series [7], the system named is MGC-803. The series is described as follows: Induction of cell cycle arrest in human MGC-803 cells assessed as accumulation of cells at G0/G1 phase at 50 uM incubated for 24 hrs by PI staining based flow cytometry (Rvb=59.09%). The series is classed as functional.
Series [8] is described as follows: Toxicity in nude mouse xenografted with human U-251 cells assessed as pathological changes in lung at 24 to 48 mg/kg, ip administered once every two days for 21 days by H and E staining based analysis. It is filed as organism-based. The following applies: in vivo, 504 h, dose 24-48 mg/kg, time 21 day. The method in brief:
as §1

The subject of series [9] is MGC-803. Briefly: Effect on FACL4 protein expression in human MGC-803 cells at 25 to 50 uM incubated for 24 hrs by Western blot analysis. It is filed as functional, cell-based. The following applies: dose 25-50 µM. The method in brief: (§4)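 MGC-803 cells treated 25 or 50 μM for 24 h, lysed in ice-cold 1% SDS/Tris-HCl pH 7.5 buffer with EDTA, NaCl and protease inhibitors, spun 12,000g 18 min. Protein quantified by BCA; 40–50 μg resolved on 10% SDS-PAGE, transferred to PVDF, milk-blocked 2 h, primary antibody overnight, HRP secondary 1 h at RT. ECL detection with densitometry.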

A further series relates to U-251. Briefly: Antitumor activity against human U-251 cells xenografted in nude mouse assessed as tumor inhibition ratio at 24 mg/kg, ip administered once every two days for 21 days relative to control. It is filed as functional. The note with it: U-251, 504 h, time 21 day. The procedure, abridged: as §2
Series [10] relates to MGC-803. The series is described as follows: Induction of cell cycle arrest at S phase in human MGC-803 cells assessed as decrease in CDK2 protein expression level at 25 to 50 uM incubated for 24 hrs by Western blot analysis. The note with it: dose 25-50 µM. It is filed as functional, cell-based. The method in brief: as §4
Series [11] deals with MGC-803. The series is described as follows: Inhibition of DNA synthesis in human MGC-803 cells at 25 to 50 uM incubated for 24 hrs by EdU staining based fluorescence microscopic analysis. The series is classed as functional, cell-based. The note with it: dose 25-50 µM.
A short description of series [12]: Toxicity in nude mouse xenografted with human MGC-803 cells assessed as pathological changes in liver at 12 to 48 mg/kg, ip administered once every two days for 21 days by H and E staining based analysis. The series is classed as organism-based. The following applies: in vivo, 504 h, dose 12-48 mg/kg, time 21 day. The method in brief: as §1
The subject of another series is T-24. The series is described as follows: Antiproliferative activity against human T24 cells incubated for 48 hrs by MTT assay. The note with it: T-24, 48 h. It is filed as functional, cell-based. The procedure, abridged:
as §3

For series [13], the system named is MGC-803. Briefly: Induction of DNA damage in human MGC-803 cells assessed as appearance of long DNA tails at 25 to 100 uM incubated for 24 hrs by comet assay. The series is classed as functional, cell-based. The note with it: dose 25-100 µM. The procedure, abridged: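 MGC-803 cells exposed 25, 50 or 100 μM for 24 h, mixed 1:8 with low-melt agarose on comet slides, held 1 day at 4°C in dark, lysed 2 h at 4°C. Alkaline unwinding (1 mM EDTA, 300 mM NaOH, pH >13) 45 min at 4°C; electrophoresis in 1 mM EDTA/200 mM NaOH at 25 V, 30 min. Washed in Tris-HCl pH 7.5, PI-stained, imaged by fluorescence microscopy.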

The test system of the next series is MDA-MB-231. Briefly: Antiproliferative activity against human MDA-MB-231 cells incubated for 48 hrs by MTT assay. The series is classed as functional, cell-based. The note with it: MDA-MB-231, 48 h. The procedure, abridged:
as §3

Series [14] in a line: Toxicity in nude mouse xenografted with human U-251 cells assessed as pathological changes in spleen at 24 to 48 mg/kg, ip administered once every two days for 21 days by H and E staining based analysis. The series is classed as organism-based. The note with it: in vivo, 504 h, dose 24-48 mg/kg, time 21 day. The procedure, abridged:
as §1

In series [15] the test system is MGC-803. Briefly: Induction of cell cycle arrest in human MGC-803 cells assessed as accumulation of cells at S phase at 25 uM incubated for 24 hrs by PI staining based flow cytometry (Rvb=28.00%). It is filed as functional.
The subject of series [16] is MGC-803. The series is described as follows: Antiproliferative activity against human MGC-803 cells incubated for 48 hrs by MTT assay. The series is classed as functional, cell-based. The note with it: MGC-803, 48 h. The method in brief: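 Cells kept as monolayers in DMEM with 10% FBS, streptomycin and penicillin, 37°C, 5% CO₂. Exponentially growing cells seeded in 96-well plates, exposed 48 h, then MTT (10 mg/mL stock) for 4 h at 37°C. Medium removed, formazan dissolved in DMSO, OD read at 490 nm. Five wells per condition; each cell line run three times.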

The nature of series [17]: Toxicity in nude mouse xenografted with human MGC-803 cells assessed as pathological changes in heart at 12 to 48 mg/kg, ip administered once every two days for 21 days by H and E staining based analysis. It is filed as organism-based. The note with it: in vivo, 504 h, dose 12-48 mg/kg, time 21 day. The method in brief: as §1

Activity calls are given as the source filed them. No cut-off for these calls is given here.

Usually inhibition in vivo stands for the change of the read-out against control, counted positive when it falls. A word on the IC50: it is the point on the concentration scale where inhibition reaches its midpoint. Higher therefore signals a need for much substance. In the case of `CN(C)CCN1C(=O)c2cccc3c(N4CCN(C(=O)CCOCCOCCOCCOCCNC(=O)CCCCC5SCC6NC(=O)NC65)CC4)ccc(c23)C1=O` (configuration not stated), the Activity entry in [1] was “Non-Toxic”; in series [4], “Non-Toxic”; in the series with MGC-803 [6] it was 53.99%; with MGC-803 [7], 33.17%; in series [8], “Non-Toxic”; in series [12] it was “Non-Toxic”. For the same molecule, the Activity entry is “Non-Toxic” in [14], 22.7% with MGC-803 [15] and “Non-Toxic” in [17]. Also, the result in the series on MGC-803 [2], in the series on Supercoiled DNA, in the series with MGC-803 [10] and in the series with MGC-803 [13] was Active. Moreover, in the series with MGC-803 [3], the inhibition in vivo at 48 mg/kg was 65.5%. In addition, the IC50 in the series on HCT-116, in the series with T-24, in the series with MDA-MB-231 and in the series with MGC-803 [16] was greater than 50 µM each time. The outcome in the series on MGC-803 [5] and in the series with MGC-803 [9] was inactive. Besides, the inhibition in vivo at 24 mg/kg with U-251 came to 74.8%. The inhibition result with MGC-803 [11] was “Active”.
